This note sets out measurements from ChEMBL document CHEMBL1671620, “Mutations in the fks1 gene in Candida albicans, C. tropicalis, and C. krusei correlate with elevated caspofungin MICs uncovered in AM3 medium using the method of the European Committee on Antibiotic Susceptibility Testing” (2008).

For test [1], the system named is Candida albicans. Briefly: Antifungal activity against Candida albicans isolate 10 expressing wild type 1,3-beta-glucan synthase grown on RPMI media after 24 hrs by EUCAST microdilution method. The settings on record: isolate 10, 24 h. In general terms: Dilution methods test growth across graded concentrations, often in twofold steps.
Test [2] has as its system Candida albicans. Briefly: Antifungal activity against Candida albicans isolate 25 expressing wild type 1,3-beta-glucan synthase grown on RPMI media after 24 hrs by EUCAST microdilution method. To be noted: isolate 25, 24 h.
Test [3] has as its system Candida albicans. Briefly: Antifungal activity against Candida albicans isolate 9 expressing wild type 1,3-beta-glucan synthase grown on AM3 media after 48 hrs by EUCAST microdilution method. The settings on record: isolate 9, 24 h, in the assay text read “after 24 hrs” for “after 48 hrs”. Type of test: functional. In outline:
(§1)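 EUCAST (AFST-EUCAST) broth microdilution with caspofungin at 0.015 to 8 μg/ml final, in AM3 with glucose added to 2% final. Final inoculum was 10⁵ yeast cells/ml, with microplates prepared in batches and stored at −20°C. Plates were incubated at 35°C in humid ambient air and read spectrophotometrically after shaking at 24 h and 48 h. MIC was ≥50% growth reduction versus drug-free well; 90% end point also read at both times.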

Test [4] relates to Candida albicans. The test is described as follows: Antifungal activity against Candida albicans isolate 12 expressing wild type 1,3-beta-glucan synthase grown on RPMI media after 24 hrs by EUCAST microdilution method. To be noted: isolate 12, 24 h.
For test [5], the system named is Candida albicans. Briefly: Antifungal activity against Candida albicans isolate 6 expressing wild type 1,3-beta-glucan synthase grown on RPMI media after 24 hrs by EUCAST microdilution method. To be noted: isolate 6, 24 h.
Test [6] deals with Candida albicans. The test is described as follows: Antifungal activity against Candida albicans isolate 5 expressing wild type 1,3-beta-glucan synthase grown on RPMI media after 24 hrs by EUCAST microdilution method. To be noted: isolate 5, 24 h.
Test [7] has as its system Candida albicans. The test is described as follows: Antifungal activity against Candida albicans isolate 23 harboring 1,3-beta-glucan synthase HS2 point mutant grown on RPMI media after 24 hrs by EUCAST microdilution method. To be noted: isolate 23, 24 h.
Test [8] concerns Candida albicans. The test is described as follows: Antifungal activity against Candida albicans isolate 3 expressing wild type 1,3-beta-glucan synthase grown on RPMI media after 24 hrs by EUCAST microdilution method. The settings on record: isolate 3, 24 h.
Test [9] concerns Candida albicans. The test is described as follows: Antifungal activity against Candida albicans isolate 7 expressing wild type 1,3-beta-glucan synthase grown on AM3 media after 48 hrs by EUCAST microdilution method. Type of test: functional. The settings on record: isolate 7, 24 h, in the assay text read “after 24 hrs” for “after 48 hrs”. In outline:
as §1

Converted amounts (≈) assume the structure as drawn.

With `CC[C@H](C)C[C@H](C)CCCCCCCCC(=O)N[C@H]1C[C@@H](O)[C@@H](NCCN)NC(=O)[C@@H]2[C@@H](O)CCN2C(=O)[C@H]([C@H](O)CCN)NC(=O)[C@H]([C@H](O)[C@@H](O)c2ccc(O)cc2)NC(=O)[C@@H]2C[C@@H](O)CN2C(=O)[C@H]([C@@H](C)O)NC1=O` [CASPOFUNGIN], the MIC (in general, the lowest concentration that inhibits growth of the organism) in the test with Candida albicans [1] is 0.5 µg/mL (≈ 0.457 µM); with Candida albicans [2], 0.25 µg/mL (≈ 0.229 µM); against Candida albicans [3], 0.03 µg/mL (≈ 0.0274 µM); in the test on Candida albicans [4], 0.5 µg/mL (≈ 0.457 µM); against Candida albicans [5] it was 0.5 µg/mL (≈ 0.457 µM); with Candida albicans [6], 0.5 µg/mL (≈ 0.457 µM). In addition, the results for the minimum inhibitory concentration (MIC) in the test on Candida albicans [7], against Candida albicans [8] and in the test with Candida albicans [9] were 2 µg/mL (≈ 1.83 µM), 0.25 µg/mL (≈ 0.229 µM) and 0.06 µg/mL (≈ 0.0549 µM), respectively.
